Results reported in ChEMBL document CHEMBL1641521, “Design, synthesis and antimycobacterial activities of 1-methyl-2-alkenyl-4(1H)-quinolones” (Bioorg Med Chem, 2011).
Values after ≈ are worked out from the molar mass of the structure shown.

How the values were obtained:
[1] = system: Mycolicibacterium smegmatis; test: Antimycobacterial activity against Mycobacterium smegmatis ATCC 19420 after 72 hrs by broth microtiter dilution method; format: functional; conditions: ATCC 19420, 72 h
In short: (§1)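 Twofold serial dilution in cation-adjusted Mueller–Hinton broth, final 128–0.25 mg/L, compounds first dissolved in DMSO. Strains grown on Columbia blood agar with 7% defibrinated horse blood; inoculum 5 x 10^5 cfu/mL from 0.5 McFarland suspension in 0.9% NaCl. Three runs in duplicate.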

[2] = Cytotoxicity against human MRC5 cells assessed as metabolic active cells at 100 uM after 72 hrs by XTT assay relative to control; format: ADME, cell-based; conditions: read-out: Activity
In short: (§2)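 MRC-5 human diploid embryonic lung cells seeded at 5 × 10^4 cells/well, grown 24 h, then exposed 72 h at 37 °C, 5% CO2 to compound. Ethanol stocks were diluted with buffer or water; 0.1% ethanol served as solvent control. XTT added, 4 h further, absorbance 490 nm minus 655 nm reference. Viability given as % of solvent control; triplicate on two plates, n = 6, mean ± SEM.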

[3] = Cytotoxicity against human MRC5 cells assessed as metabolic active cells at 30 uM after 72 hrs by XTT assay relative to control; format: ADME, cell-based; conditions: read-out: Activity; in short: as §2
[4] = Selectivity index, ratio of IC50 for human MRC5 cells to MIC for Mycobacterium smegmatis ATCC 19420; format: functional
[5] = system: Mycolicibacterium fortuitum; test: Antimycobacterial activity against Mycobacterium fortuitum ATCC 6841 after 72 hrs by broth microtiter dilution method; format: functional; conditions: ATCC 6841, 72 h; in short: as §1
Mycolicibacterium phlei = test: Antimycobacterial activity against Mycobacterium phlei ATCC 19249 after 72 hrs by broth microtiter dilution method; format: functional; conditions: ATCC 19249, 72 h; in short: as §1

SMILES	MIC [1]	viability at 72 h, 100 µM [2]	viability at 72 h, 30 µM [3]	Selectivity Index [4]	MIC [5]	MIC (Mycolicibacterium phlei)
CCCCCCCC/C=C\CCCc1cc(=O)c2ccccc2n1C	5.9 µM (≈ 2 µg/mL)	32%	76.3%			
CC/C=C\CCCCCCCCCc1cc(=O)c2ccccc2n1C	5.9 µM (≈ 2 µg/mL)	95.4%	95.3%	> 20		
CCCCCCCCC/C=C\CCCCc1cc(=O)c2ccccc2n1C	2.7 µM (≈ 0.992 µg/mL)	0.8%	46.6%			
CCCC/C=C\CCCCc1cc(=O)c2ccccc2n1C	26.9 µM (≈ 8 µg/mL)	83.5%	96.8%		8 µg/mL (≈ 26.9 µM)	8 µg/mL (≈ 26.9 µM)
CCCCCCCCCC/C=C\CCc1cc(=O)c2ccccc2n1C	2.8 µM (≈ 0.99 µg/mL)	4.9%	55.1%		1 µg/mL (≈ 2.83 µM)	1 µg/mL (≈ 2.83 µM)
CCCCCCCC/C=C\CCc1cc(=O)c2ccccc2n1C	6.2 µM (≈ 2.02 µg/mL)	85.6%	88.3%	> 20		
CCCCC/C=C\CCCCc1cc(=O)c2ccccc2n1C	12.9 µM (≈ 4.02 µg/mL)	88.5%	94.9%			
CCCCCC/C=C\CCc1cc(=O)c2ccccc2n1C	53.9 µM (≈ 16 µg/mL)	47.9%	73.8%			
CCCCCC/C=C\CCCCc1cc(=O)c2ccccc2n1C	3.1 µM (≈ 1.01 µg/mL)	81.2%	94.7%	> 20		
CCCCCCCCC/C=C\CCc1cc(=O)c2ccccc2n1C	5.9 µM (≈ 2 µg/mL)	82.1%	89.7%	> 20		
CCCCCCCC/C=C\CCCCCCCCc1cc(=O)c2ccccc2n1C	39.1 µM (≈ 16 µg/mL)	25.5%	84.4%			
CCCCCCCCC/C=C\CCCCCCCCc1cc(=O)c2ccccc2n1C	151 µM (≈ 64.1 µg/mL)	19.9%	95.9%			
CCCCCCCCCC/C=C\CCCCCCCCc1cc(=O)c2ccccc2n1C	293 µM (≈ 128 µg/mL)	91.5%	98.9%			
CCCCCCCC/C=C\CCCCCCCc1cc(=O)c2ccccc2n1C	20.3 µM (≈ 8.03 µg/mL)	0.4%	53.4%			
CCCCC/C=C\C/C=C\CCCCCCCc1cc(=O)c2ccccc2n1C	5.1 µM (≈ 2.01 µg/mL)	0.4%	44.2%		4 µg/mL (≈ 10.2 µM)	8 µg/mL (≈ 20.3 µM)
CCCCCCCCCCCCCc1cc(=O)c2ccccc2n1C	188 µM (≈ 64.1 µg/mL)	69.6%	102%			
CCCCCCCCCCCCCCCc1cc(=O)c2ccccc2n1C	347 µM (≈ 128 µg/mL)	57.9%	79.8%			
CCCCCCCCCCCCCCCCCc1cc(=O)c2ccccc2n1C	> 322 µM	95.2%	100%			
CCCCCC/C=C/c1cc(=O)c2ccccc2n1C	14.9 µM (≈ 4.01 µg/mL)	76.5%	96.8%			
CCCCC/C=C/c1cc(=O)c2ccccc2n1C	62.7 µM (≈ 16 µg/mL)	77.2%	86.2%			
CCCCCCCCCC/C=C/C=C/c1cc(=O)c2ccccc2n1C	182 µM (≈ 64.1 µg/mL)	32.5%	73.8%			
CCCCCCCCCCC/C=C/C=C/c1cc(=O)c2ccccc2n1C	10.9 µM (≈ 3.98 µg/mL)	18.5%	50.7%		2 µg/mL (≈ 5.47 µM)	4 µg/mL (≈ 10.9 µM)
CC[C@@H](CO)NCCN[C@@H](CC)CO [ETHAMBUTOL]					8 µg/mL (≈ 39.2 µM)	4 µg/mL (≈ 19.6 µM)
CCCCC/C=C\CCCCCCc1cc(=O)c2ccccc2n1C [EVOCARPINE]	5.9 µM (≈ 2 µg/mL)	87.6%	94%		2 µg/mL (≈ 5.89 µM)	2 µg/mL (≈ 5.89 µM)
NNC(=O)c1ccncc1 [ISONIAZID]					1 µg/mL (≈ 7.29 µM)	4 µg/mL (≈ 29.2 µM)
